# Source: ChEMBL document CHEMBL1130123, “Optimization of 3-(1H-indazol-3-ylmethyl)-1,5-benzodiazepines as potent, orally active CCK-A agonists” (J Med Chem, 1997)
# Columns and labels:
# [1] = organism: Cavia porcellus; experiment: In vitro functional efficacy relative to CCK-8 in inducing contraction of the isolated guinea pig gallbladder (GPGB) at a 1 uM concentration.
# Procedure, shortened: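 Isolated guinea pig gallbladder, ligand 1 μM, 30 min at 37 °C; maximal contraction expressed relative to CCK-8 (1 μM) = 100%; values ± 5%.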
# [2] = target: T1, Cholecystokinin receptor type A (Homo sapiens, UniProt P32238); experiment: In vitro for binding affinity against human cholecystokinin type A receptor.
# T1 sequence (P32238 whole entry): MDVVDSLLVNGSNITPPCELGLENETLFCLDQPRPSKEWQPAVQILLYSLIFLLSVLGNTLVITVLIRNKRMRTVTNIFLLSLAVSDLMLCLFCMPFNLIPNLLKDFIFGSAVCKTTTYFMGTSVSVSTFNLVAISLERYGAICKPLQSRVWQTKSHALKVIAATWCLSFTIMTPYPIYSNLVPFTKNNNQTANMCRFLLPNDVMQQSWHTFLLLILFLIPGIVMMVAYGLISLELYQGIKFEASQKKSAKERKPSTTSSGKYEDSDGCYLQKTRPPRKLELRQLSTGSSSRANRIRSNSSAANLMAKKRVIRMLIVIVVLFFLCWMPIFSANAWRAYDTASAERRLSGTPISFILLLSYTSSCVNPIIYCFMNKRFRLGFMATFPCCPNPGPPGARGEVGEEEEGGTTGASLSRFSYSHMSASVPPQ
# [3] = organism: Cavia porcellus; experiment: In vitro functional agonist activity in the isolated guinea pig gall bladder, concentration at which 50% of the maximal contraction observed was reported.; details: read-out: ED50 (the source's name)
# [4] = target: T2, Gastrin/cholecystokinin type B receptor (Homo sapiens, UniProt P32239); experiment: In vitro for binding affinity against human cholecystokinin type B receptor.
# T2 sequence (P32239 whole entry): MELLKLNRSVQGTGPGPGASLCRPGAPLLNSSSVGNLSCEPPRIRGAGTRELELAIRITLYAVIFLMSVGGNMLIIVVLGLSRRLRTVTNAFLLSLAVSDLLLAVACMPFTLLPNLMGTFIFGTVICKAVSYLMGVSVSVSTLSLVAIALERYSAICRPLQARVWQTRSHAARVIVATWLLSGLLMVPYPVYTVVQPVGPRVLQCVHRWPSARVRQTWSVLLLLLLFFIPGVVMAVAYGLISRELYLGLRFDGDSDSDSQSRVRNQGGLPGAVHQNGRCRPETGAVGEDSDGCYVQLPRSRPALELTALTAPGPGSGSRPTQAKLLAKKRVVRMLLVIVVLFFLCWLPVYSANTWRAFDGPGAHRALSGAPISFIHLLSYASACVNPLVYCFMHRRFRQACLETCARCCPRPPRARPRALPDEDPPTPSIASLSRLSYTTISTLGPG
# [5] = Volume of distribution at steady state at an intravenous dose of 6.5 mg/kg in rat; format: ADME, organism-based; design: dose 6.5 mg/kg, route intravenous; details: in vivo, read-out: Vss
# [6] = test system: Mus musculus; experiment: Maximal response at 1 nmol/kg peroral dose; format: functional
# [7] = test system: Mus musculus; experiment: Intraperitoneal dose that produces a half maximal response in mouse gall bladder emptying assay (in vivo); format: functional; details: ip
# [8] = Maximum concentration at an peroral dose of 6.2 mg/kg in rat; format: ADME, organism-based; design: dose 6.2 mg/kg, route oral; details: in vivo, po
# [9] = Maximum concentration at an intravenous dose of 6.5 mg/kg in rat; format: ADME, organism-based; design: dose 6.5 mg/kg, route intravenous; details: in vivo
# [10] = test system: Mus musculus; experiment: Peroral dose that produces a half maximal response in mouse gall bladder emptying assay (in vivo); format: functional; details: po
# [11] = Half life period at an intravenous dose of 6.5 mg/kg in rat; format: ADME, organism-based; design: dose 6.5 mg/kg, route intravenous; details: in vivo
# [12] = Total body clearance at an intravenous dose of 6.5 mg/kg in rat; format: ADME, organism-based; design: dose 6.5 mg/kg, route intravenous; details: in vivo
# [13] = Oral bioavailability in Long-Evans rats at an peroral dose of 6.5 mg/kg; format: ADME, organism-based; details: rat, in vivo
# [14] = test system: Mus musculus; experiment: Maximal response at 1 nmol/kg intraperitoneal dose; format: functional
# [15] = Maximum concentration at an intravenous dose of 5.5 mg/kg in rat; format: ADME, organism-based; design: dose 5.5 mg/kg, route intravenous; details: in vivo
# [16] = Maximum concentration at an peroral dose of 6.3 mg/kg in rat; format: ADME, organism-based; design: dose 6.3 mg/kg, route oral; details: in vivo, po
# [17] = Volume of distribution at steady state at an intravenous dose of 5.5 mg/kg in rat; format: ADME, organism-based; design: dose 5.5 mg/kg, route intravenous; details: in vivo, read-out: Vss
# [18] = Total body clearance at an intravenous dose of 5.5 mg/kg in rat; format: ADME, organism-based; design: dose 5.5 mg/kg, route intravenous; details: in vivo
# [19] = Half life period at an intravenous dose of 5.5 mg/kg in rat; format: ADME, organism-based; design: dose 5.5 mg/kg, route intravenous; details: in vivo
# [20] = test system: Mus musculus; experiment: Maximal response at 0.5 umol/kg intraperitoneal dose; format: functional
# [21] = Oral bioavailability in Long-Evans rats at an peroral dose of 6.3 mg/kg; format: ADME, organism-based; details: rat, in vivo
# [22] = test system: Mus musculus; experiment: maximal response at 1 nmol/kg peroral dose; format: functional
compound,measurement,setting,value
COc1ccc(N(C(=O)CN2C(=O)C(Cc3cc(C)[nH]n3)C(=O)N(c3ccccc3)c3ccccc32)C(C)C)cc1 (configuration not stated),Max,[1],20%
COc1ccc(N(C(=O)CN2C(=O)C(Cc3n[nH]c4ccccc34)C(=O)N(c3ccccc3)c3ccccc32)C2CCCC2)cc1 (configuration not stated),IC50,[2],17 nM
same,Max,[1],90%
same,EC50,[3],40 nM
same,IC50,[4],776 nM
COc1ccc(N(C(=O)CN2C(=O)C(C)(Cc3nn(C)c4ccccc34)C(=O)N(c3ccccc3)c3ccccc32)C(C)C)cc1 (configuration not stated),Vd,[5],11.1 L/kg
same,Max,[6],75%
same,IC50,[2],38.9 nM
same,ED50,[7],0.01 µmol/kg
same,Cmax,[8],20 ng/mL
same,Cmax,[9],3270 ng/mL
same,ED50,[10],0.45 µmol/kg
same,half-life,[11],7.5 h
same,Max,[1],60%
same,EC50,[3],240 nM
same,clearance,[12],31 mL/min/kg
same,bioavailability,[13],4%
CC(C)N(C(=O)CN1C(=O)C(Cc2n[nH]c3ccccc23)C(=O)N(c2ccccc2)c2ccccc21)c1ccc(C(F)(F)F)cc1 (configuration not stated),IC50,[2],661 nM
same,Max,[1],80%
same,EC50,[3],230 nM
same,IC50,[4],1660 nM
COc1ccc(N(C(=O)CN2C(=O)C(Cc3csc4ccccc34)C(=O)N(c3ccccc3)c3ccccc32)C(C)C)cc1 (configuration not stated),Max,[1],50%
COc1ccc(N(C(=O)CN2C(=O)C(Cc3c[nH]c4ccccc34)C(=O)N(c3ccccc3)c3ccccc32)C(C)C)cc1 (configuration not stated),Max,[6],74%
same,ED50,[7],0.0038 µmol/kg
same,ED50,[10],0.1 µmol/kg
same,Max,[14],90%
COc1ccc(N(C(=O)CN2C(=O)C(Cc3n[nH]c4cc(F)ccc34)C(=O)N(c3ccccc3)c3ccccc32)C(C)C)cc1 (configuration not stated),IC50,[2],29.5 nM
same,Max,[1],100%
same,EC50,[3],40 nM
same,IC50,[4],589 nM
CC(C)N(C(=O)CN1C(=O)C(Cc2n[nH]c3ccccc23)C(=O)N(c2ccccc2)c2ccccc21)c1ccc2c(c1)OCO2 (configuration not stated),IC50,[2],355 nM
same,Max,[1],100%
same,EC50,[3],20 nM
same,IC50,[4],724 nM
COc1ccc(N(C(=O)CN2C(=O)C(Cc3n[nH]c4cccc(F)c34)C(=O)N(c3ccccc3)c3ccccc32)C(C)C)cc1 (configuration not stated),IC50,[2],17.4 nM
same,Max,[1],100%
same,EC50,[3],70 nM
same,IC50,[4],1700 nM
COc1ccc(N(C(=O)CN2C(=O)C(Cc3c[nH]c4ccccc34)(OC)C(=O)N(c3ccccc3)c3ccccc32)C(C)C)cc1 (configuration not stated),Max,[6],54%
same,IC50,[2],13.8 nM
same,Max,[1],60%
same,EC50,[3],150 nM
same,IC50,[4],29500 nM
same,Max,[14],84%
COc1ccc(N(C(=O)CN2C(=O)C(Cc3n[nH]c4ccccc34)(OC)C(=O)N(c3ccccc3)c3ccccc32)C(C)C)cc1 (configuration not stated),Cmax,[15],4900 ng/mL
same,Cmax,[16],90 ng/mL
same,Max,[6],72%
same,IC50,[2],14.5 nM
same,ED50,[7],0.0003 µmol/kg
same,ED50,[10],0.1 µmol/kg
same,Vd,[17],7.63 L/kg
same,Max,[1],70%
same,EC50,[3],70 nM
same,IC50,[4],3630 nM
same,clearance,[18],35 mL/min/kg
same,half-life,[19],3.4 h
same,Max,[14],89%
same,Max,[20],52%
same,bioavailability,[21],5%
COc1ccc(N(C(=O)CN2C(=O)C(C)(Cc3c[nH]c4ccccc34)C(=O)N(c3ccccc3)c3ccccc32)C(C)C)cc1 (configuration not stated),Max,[22],46%
same,ED50,[7],0.0008 µmol/kg
same,ED50,[10],0.38 µmol/kg
same,Max,[14],91%
COc1ccc(N(C(=O)CN2C(=O)C(Cc3n[nH]c4ncccc34)C(=O)N(c3ccccc3)c3ccccc32)C(C)C)cc1 (configuration not stated),IC50,[2],112 nM
same,Max,[1],90%
same,EC50,[3],40 nM
same,IC50,[4],11200 nM
CC(C)(C)N(C(=O)CN1C(=O)C(Cc2n[nH]c3ccccc23)C(=O)N(c2ccccc2)c2ccccc21)c1ccccc1 (configuration not stated),IC50,[2],891 nM
same,Max,[1],90%
same,EC50,[3],110 nM
COc1ccc(N(C(=O)CN2C(=O)C(C)(Cc3cn(C)c4ccccc34)C(=O)N(c3ccccc3)c3ccccc32)C(C)C)cc1 (configuration not stated),IC50,[2],17.8 nM
same,Max,[1],40%
